Drawing on ChEMBL document CHEMBL4422635, “Structure-Based Discovery of a Subtype-Selective Inhibitor Targeting a Transient Receptor Potential Vanilloid Channel” (J Med Chem, 2019), this text covers inhibition for one compound.

Active and inactive are the calls of the source. The rule behind the calls is not given here.

One test relates to Mus musculus. In words: Antagonist activity at mouse TRPV2/LPAR1 expressed in LPA-stimulated HEK293T cells assessed as inhibition of 2-APB evoked currents at 10 uM dosed 3 mins after LPA stimulation by whole-cell patch clamp assay. The gist of the method:
(§1)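 Whole-cell voltage clamp of transiently transfected HEK293T cells co-expressing GFP, recorded 36-96 h post-transfection. Hold -60 mV; pipettes 3-7 MΩ. Bath 165 mM NaCl, 10 mM HEPES pH 7.3; pipette 140 mM KCl, 10 mM HEPES pH 7.3. Room temperature (~25 °C). IC50 from Hill fits of I/I0, the current ratio after vs before inhibitor; mean ± SEM.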
Background: In patch-clamp work, channel activity is measured electrically.

Test [1] has as its target T1, Transient receptor potential cation channel subfamily V member 2 (Homo sapiens) (UniProt Q9Y5S1).
T1 sequence (whole entry): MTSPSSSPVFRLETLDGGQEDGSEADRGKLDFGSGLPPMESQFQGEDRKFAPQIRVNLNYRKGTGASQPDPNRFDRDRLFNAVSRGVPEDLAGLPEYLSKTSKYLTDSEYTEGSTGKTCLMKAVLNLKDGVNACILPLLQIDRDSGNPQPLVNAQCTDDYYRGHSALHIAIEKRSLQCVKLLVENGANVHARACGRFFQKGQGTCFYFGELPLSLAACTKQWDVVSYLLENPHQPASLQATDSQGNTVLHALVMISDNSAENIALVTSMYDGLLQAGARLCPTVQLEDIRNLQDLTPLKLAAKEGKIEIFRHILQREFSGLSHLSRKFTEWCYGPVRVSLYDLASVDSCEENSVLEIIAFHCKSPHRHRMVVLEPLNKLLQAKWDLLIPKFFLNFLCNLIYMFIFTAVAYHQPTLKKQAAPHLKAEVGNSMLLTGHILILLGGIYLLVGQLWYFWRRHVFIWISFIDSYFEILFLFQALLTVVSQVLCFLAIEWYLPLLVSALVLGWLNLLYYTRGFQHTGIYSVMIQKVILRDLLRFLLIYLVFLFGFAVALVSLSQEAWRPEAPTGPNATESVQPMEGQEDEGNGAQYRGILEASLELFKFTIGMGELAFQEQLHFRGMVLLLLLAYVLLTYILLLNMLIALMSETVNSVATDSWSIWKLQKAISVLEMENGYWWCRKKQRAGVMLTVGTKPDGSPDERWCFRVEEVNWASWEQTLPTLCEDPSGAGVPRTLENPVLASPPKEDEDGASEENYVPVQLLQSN
In words: Antagonist activity at TRPV2 in human PC3M cells assessed as inhibition of LPA-induced intracellular calcium levels at 100 uM Fluo-4 AM-based fluorescence assay. The class given is cell-based. The method in brief: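 PC-3M cells cultured 24 h, loaded with 2 μM Fluo-4 AM in HBSS for 45 min at 37 °C, then compound added. Cytoplasmic Ca2+ rise read as relative fluorescence at ex 485 / em 525 nm.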
For orientation: Calcium flux is commonly read through the fluorescence of an indicator in the cells.

Test [2] deals with T2, Transient receptor potential cation channel subfamily V member 2 (Mus musculus), Q9WTR1 [Q525E].
T2 sequence (whole entry): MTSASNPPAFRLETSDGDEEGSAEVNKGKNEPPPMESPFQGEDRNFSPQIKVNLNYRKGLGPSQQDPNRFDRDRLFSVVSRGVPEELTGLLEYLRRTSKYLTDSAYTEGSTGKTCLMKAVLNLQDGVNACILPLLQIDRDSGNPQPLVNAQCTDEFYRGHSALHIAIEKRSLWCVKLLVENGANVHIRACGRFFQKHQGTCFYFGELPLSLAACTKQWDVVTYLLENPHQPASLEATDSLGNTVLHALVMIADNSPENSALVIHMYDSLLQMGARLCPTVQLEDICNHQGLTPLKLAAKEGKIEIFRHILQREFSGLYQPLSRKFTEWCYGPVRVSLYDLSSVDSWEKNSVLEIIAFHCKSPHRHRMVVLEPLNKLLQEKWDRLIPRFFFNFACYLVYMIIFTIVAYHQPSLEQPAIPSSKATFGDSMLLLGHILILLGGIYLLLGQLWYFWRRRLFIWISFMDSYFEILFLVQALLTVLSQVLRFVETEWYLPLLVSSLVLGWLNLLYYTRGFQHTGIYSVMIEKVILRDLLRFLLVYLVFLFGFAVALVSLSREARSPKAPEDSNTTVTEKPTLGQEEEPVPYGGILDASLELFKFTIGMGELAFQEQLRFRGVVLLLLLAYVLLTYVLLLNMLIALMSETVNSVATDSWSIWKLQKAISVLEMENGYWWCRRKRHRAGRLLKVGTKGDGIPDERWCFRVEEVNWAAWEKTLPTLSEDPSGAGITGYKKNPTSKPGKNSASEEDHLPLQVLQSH
The experiment in a line: Antagonist activity at mouse TRPV2 Q525E mutant expressed in HEK293T cells assessed as inhibition of 2-APB evoked currents at -60 mV holding potential by whole-cell patch clamp assay. The class given is cell-based. The gist of the method: as §1

As for `CCCN(C)c1cc(C(F)(F)F)nc(SCCC(=O)NCc2ccco2)n1`, the inhibition entry (in the test on Mus musculus; in test [1]) was “Active” in each case. Moreover, the inhibition result in test [2] is “inactive”.
